According to ChEMBL document CHEMBL1132976, “Biarylcarbamoylindolines are novel and selective 5-HT(2C) receptor inverse agonists: identification of 5-methyl-1-[[2-[(2-methyl-3-pyridyl)oxy]- 5-pyridyl]carbamoyl]-6-trifluoromethylindoline (SB-243213) as a potential antidepressant/anxiolytic agent” (J Med Chem, 2000):

How the values were obtained:
[1] = target: T1, 5-hydroxytryptamine receptor 2C (Homo sapiens, UniProt P28335); assay: Binding affinity towards human cloned 5-hydroxytryptamine receptor 2C in HEK293 cells, using [3H]mesulergine as radioligand.; assay type: cell-based
T1 sequence (P28335 whole entry): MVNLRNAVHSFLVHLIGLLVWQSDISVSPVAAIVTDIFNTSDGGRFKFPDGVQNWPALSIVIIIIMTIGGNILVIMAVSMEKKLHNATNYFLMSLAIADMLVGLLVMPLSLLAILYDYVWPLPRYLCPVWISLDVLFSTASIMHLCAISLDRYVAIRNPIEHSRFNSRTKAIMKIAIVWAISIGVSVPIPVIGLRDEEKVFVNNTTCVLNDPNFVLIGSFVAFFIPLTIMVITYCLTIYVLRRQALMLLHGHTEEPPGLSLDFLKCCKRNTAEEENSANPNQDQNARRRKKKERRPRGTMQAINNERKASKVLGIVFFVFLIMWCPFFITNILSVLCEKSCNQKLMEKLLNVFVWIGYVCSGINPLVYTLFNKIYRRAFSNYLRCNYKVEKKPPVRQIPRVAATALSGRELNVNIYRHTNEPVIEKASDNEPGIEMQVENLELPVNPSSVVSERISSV
How it was run: (§1)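 Competition binding at human cloned receptors expressed in HEK 293 cells. Radioligands: [3H]ketanserin for 5-HT2A, [3H]5-HT for 5-HT2B, [3H]mesulergine for 5-HT2C. Values are pKi, given as the mean of at least two determinations, each within 0.2 log unit of the mean.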

Rattus norvegicus = assay: Dose required to reverse mCPP induced hypolocomotion in rat after oral administration.; assay type: functional; conditions: read-out: ID50 (the source's name)
How it was run: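 Rat hypolocomotion model. The test compound was given orally, and mCPP was given at 7 mg/kg ip 30 min before the test. ID50 (mg/kg po) is the dose that reverses mCPP-induced hypolocomotion by 50%.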

[2] = target: T2, Serotonin 2 receptors; 5-HT2a & 5-HT2c (Homo sapiens) (UniProt P28223+P28335); assay: Selectivity index determined from binding affinities of 5-HT2C and 5-HT2A.; assay type: protein assay
[3] = target: T3, 5-hydroxytryptamine receptor 2B (Homo sapiens, UniProt P41595); assay: Binding affinities towards human cloned 5-hydroxytryptamine 2B receptor in HEK293 cells using [3H]5-HT as radioligand.; assay type: cell-based; how it was run: as §1
[4] = target: T4, Serotonin receptor (2b and 2c) (Homo sapiens) (UniProt P41595+P28335); assay: Selectivity index determined from the binding affinities of 5-HT2C and 5-HT2B.; assay type: protein assay
Cytochrome P450 1A2 [5] = target: T5, Cytochrome P450 1A2 (Homo sapiens, UniProt P05177); assay: Inhibition of heterologously expressed human cytochrome P450 1A2.; assay type: ADME
T5 sequence (P05177 whole entry): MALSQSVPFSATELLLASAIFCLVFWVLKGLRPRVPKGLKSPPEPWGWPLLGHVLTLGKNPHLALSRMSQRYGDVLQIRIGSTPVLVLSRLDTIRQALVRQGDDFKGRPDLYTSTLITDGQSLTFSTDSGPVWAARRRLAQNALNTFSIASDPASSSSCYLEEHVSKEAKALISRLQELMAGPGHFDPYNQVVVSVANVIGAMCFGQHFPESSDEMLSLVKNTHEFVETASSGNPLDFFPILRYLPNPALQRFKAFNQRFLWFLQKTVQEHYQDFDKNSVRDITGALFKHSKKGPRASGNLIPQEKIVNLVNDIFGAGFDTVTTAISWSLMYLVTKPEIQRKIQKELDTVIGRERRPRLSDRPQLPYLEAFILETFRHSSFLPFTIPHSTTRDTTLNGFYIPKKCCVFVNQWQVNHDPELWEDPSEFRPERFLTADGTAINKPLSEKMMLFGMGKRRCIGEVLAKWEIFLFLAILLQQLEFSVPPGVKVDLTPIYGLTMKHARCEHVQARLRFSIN
How it was run: (§2)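 Heterologously expressed human CYP1A2 in an isoform-selective assay. Substrate: caffeine N3-demethylation at 500 µM, at the substrate Km.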

[6] = target: 5-hydroxytryptamine receptor 2A (Homo sapiens, UniProt P28223); assay: Binding affinity towards human cloned 5-hydroxytryptamine receptor 2A in HEK293 cells, using [3H]ketanserin as radioligand.; assay type: cell-based; how it was run: as §1
[7] = target: T3, 5-hydroxytryptamine receptor 2B; assay: Displacement of [3H]5-HT from human 5-hydroxytryptamine 2B receptor expressed in HEK293 cells; assay type: cell-based; how it was run: as §1
Cytochrome P450 1A2 [8] = target: T5, Cytochrome P450 1A2; assay: Inhibition of heterologously expressed human cytochrome P450 1A2; assay type: ADME; how it was run: as §2
[9] = target: T2, Serotonin 2 receptors; 5-HT2a & 5-HT2c (Homo sapiens); assay: Selectivity index for binding affinities for 5-HT2C and 5-HT2A receptors; assay type: protein assay
[10] = target: T4, Serotonin receptor (2b and 2c) (Homo sapiens); assay: Selectivity index for binding affinities for 5-HT2C and 5-HT2B receptors; assay type: protein assay
Cytochrome P450 2C19 = Cytochrome P450 2C19 (Homo sapiens, UniProt P33261); assay: Inhibition of heterologously expressed human cytochrome P450 2C19; assay type: ADME
Chain of Cytochrome P450 2C19 (P33261 whole entry): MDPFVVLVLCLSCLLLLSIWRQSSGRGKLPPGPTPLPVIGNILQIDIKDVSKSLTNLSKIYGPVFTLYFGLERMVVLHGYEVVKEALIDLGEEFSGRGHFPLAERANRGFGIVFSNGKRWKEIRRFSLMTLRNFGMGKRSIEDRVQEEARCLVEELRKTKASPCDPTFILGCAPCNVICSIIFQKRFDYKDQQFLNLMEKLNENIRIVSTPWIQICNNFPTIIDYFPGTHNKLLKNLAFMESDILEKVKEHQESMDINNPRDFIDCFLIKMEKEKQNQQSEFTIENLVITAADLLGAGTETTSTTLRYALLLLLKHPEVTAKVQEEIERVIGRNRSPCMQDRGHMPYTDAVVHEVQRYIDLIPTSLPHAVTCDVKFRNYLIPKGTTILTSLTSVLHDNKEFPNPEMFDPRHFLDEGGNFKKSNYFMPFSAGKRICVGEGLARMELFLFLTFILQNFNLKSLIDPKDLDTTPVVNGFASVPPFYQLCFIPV

T3 sequence (P41595 whole entry): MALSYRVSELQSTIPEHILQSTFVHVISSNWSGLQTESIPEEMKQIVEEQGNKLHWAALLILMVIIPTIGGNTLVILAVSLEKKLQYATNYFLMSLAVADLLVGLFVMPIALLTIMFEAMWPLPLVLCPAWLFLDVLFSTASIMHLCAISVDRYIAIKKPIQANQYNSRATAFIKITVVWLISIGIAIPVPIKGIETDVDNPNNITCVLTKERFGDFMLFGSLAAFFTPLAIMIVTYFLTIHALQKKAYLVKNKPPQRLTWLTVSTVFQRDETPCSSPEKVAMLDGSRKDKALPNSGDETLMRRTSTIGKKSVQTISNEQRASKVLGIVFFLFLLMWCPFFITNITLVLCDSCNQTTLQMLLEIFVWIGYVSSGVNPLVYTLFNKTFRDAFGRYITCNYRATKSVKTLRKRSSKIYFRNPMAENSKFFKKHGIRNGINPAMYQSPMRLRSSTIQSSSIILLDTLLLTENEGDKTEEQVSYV
T2 sequence (P28223 whole entry, looked up, one chain of several): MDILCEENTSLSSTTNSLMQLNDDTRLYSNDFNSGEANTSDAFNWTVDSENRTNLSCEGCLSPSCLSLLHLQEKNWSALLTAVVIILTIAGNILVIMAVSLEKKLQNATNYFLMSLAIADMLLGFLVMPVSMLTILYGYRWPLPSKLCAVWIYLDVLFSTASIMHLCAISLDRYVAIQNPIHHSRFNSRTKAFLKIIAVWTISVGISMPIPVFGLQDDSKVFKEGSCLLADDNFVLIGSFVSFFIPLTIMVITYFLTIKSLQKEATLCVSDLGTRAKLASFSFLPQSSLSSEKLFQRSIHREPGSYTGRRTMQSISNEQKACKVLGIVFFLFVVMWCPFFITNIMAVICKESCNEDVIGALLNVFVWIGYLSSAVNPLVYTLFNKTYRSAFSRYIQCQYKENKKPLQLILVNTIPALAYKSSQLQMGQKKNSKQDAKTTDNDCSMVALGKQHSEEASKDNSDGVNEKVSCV
Chain of 5-hydroxytryptamine receptor 2A (P28223 whole entry): as the sequence (P28223 whole entry, looked up, one chain of several) above

Row | Compound | Ki [1] | ED50 (Rattus norvegicus) | Selectivity [2] | Ki [3] | Selectivity [4] | IC50 (Cytochrome P450 1A2 [5]) | Ki [6] | Ki [7] | Inhibition (Cytochrome P450 1A2 [5]) | Inhibition (Cytochrome P450 1A2 [8]) | Selectivity [9] | Selectivity [10] | inhibition at 1 µM (Cytochrome P450 1A2 [5]) | IC50 (Cytochrome P450 2C19)
1 | COc1cc2c(cc1C(F)(F)F)N(C(=O)Nc1ccc(C)c(-c3cnccc3C)c1)CC2 | 0.316 nM | 1.4 mg/kg | > 20000 | 3.98 nM | 12 | > 100000 nM | > 6310 nM |  |  |  |  |  |  | 
2 | COc1cc2c(cc1C(F)(F)F)N(C(=O)Nc1cncc(-c3cc(F)cc(F)c3)c1)CC2 | 79.4 nM |  | 15 |  | 6 |  | 1260 nM | 501 nM |  |  |  |  |  | 
3 | COc1cc2c(cc1C(F)(F)F)N(C(=O)Nc1cc(Br)cc(-c3cccnc3)c1)CC2 | 2 nM | 5 mg/kg | > 500 | 20 nM | 10 | 7000 nM | > 1000 nM |  |  |  |  |  |  | 
4 | CCc1cc(NC(=O)N2CCc3cc(OC)c(C(F)(F)F)cc32)cc(-c2cccnc2)c1 | 0.631 nM | 1.2 mg/kg | 320 | 10 nM | 16 | 6000 nM | 200 nM |  |  |  |  |  |  | 
5 | COc1cc2c(cc1C(F)(F)F)N(C(=O)Nc1cncc(-c3c(F)cccc3F)c1)CC2 | 25.1 nM |  | > 420 |  | 4 |  | > 10000 nM | 100 nM |  |  |  |  |  | 
6 | COc1cc2c(cc1C(F)(F)F)N(C(=O)Nc1cc(-c3cccnc3)ccc1F)CC2 | 2000 nM |  | 4 | 2000 nM | 1 |  | 7940 nM |  |  |  |  |  |  | 
7 | COc1cc2c(cc1C(F)(F)F)N(C(=O)Nc1cccc(-c3c(C)ccnc3C)c1)CC2 | 2.51 nM |  | 80 | 12.6 nM | 5 |  | 200 nM |  |  |  |  |  |  | 
8 | COc1cc2c(cc1C(F)(F)F)N(C(=O)Nc1cncc(-c3cccnc3)c1)CC2 | 0.794 nM |  | 80 |  | 12 |  | 63.1 nM | 10 nM | 77% |  |  |  |  | 
9 | COc1cc2c(cc1C(F)(F)F)N(C(=O)Nc1cc3c(c(-c4cccnc4)c1)OCC3)CC2 | 0.501 nM | 2 mg/kg | 500 | 7.94 nM | 16 | 2000 nM | 251 nM |  |  |  |  |  |  | 
10 | COc1cc2c(cc1C(F)(F)F)N(C(=O)Nc1ccc(Cl)c(-c3cccnc3)c1)CC2 | 5.01 nM | 5.5 mg/kg | 250 | 25.1 nM | 5 | 73000 nM | 1260 nM |  |  |  |  |  |  | 
11 | COc1cc2c(cc1C(F)(F)F)N(C(=O)Nc1cccc(-c3cccnc3C)c1)CC2 | 5.01 nM | > 10 mg/kg | 100 | 15.8 nM | 3 |  | 501 nM |  |  | 2% |  |  |  | 
12 | COc1cc2c(cc1C(F)(F)F)N(C(=O)Nc1ccc(C)c(-c3cccnc3)c1)CC2 | 1 nM | 1.6 mg/kg | 5000 | 5.01 nM | 5 | 7000 nM | 5010 nM |  |  |  |  |  |  | 
13 | COc1cc2c(cc1C(F)(F)F)N(C(=O)Nc1ccc(Oc3cccnc3C)nc1)CC2 | 0.631 nM | 2.8 mg/kg |  | 50.1 nM |  | > 100000 nM | 794 nM |  |  |  | 1300 | 80 |  | 
14 | COc1cc2c(cc1C(F)(F)F)N(C(=O)Nc1cncc(-c3ccncc3)c1)CC2 | 0.631 nM |  | 100 |  | 16 | 50000 nM | 63.1 nM | 10 nM |  |  |  |  |  | 
15 | COc1cc2c(cc1C(F)(F)F)N(C(=O)Nc1cccnc1)CC2 |  |  | 120 |  |  | 20 nM |  |  |  |  |  |  |  | 
16 | COc1cc2c(cc1C(F)(F)F)N(C(=O)Nc1cc(-c3ccccc3)cc(-c3cccnc3)c1)CC2 | 2.51 nM | > 5 mg/kg | 250 | 15.8 nM | 6 |  | 631 nM |  |  |  |  |  |  | 

Row | Compound | Ki [1] | ED50 (Rattus norvegicus) | Selectivity [2] | Ki [3] | Selectivity [4] | IC50 (Cytochrome P450 1A2 [5]) | Ki [6] | Ki [7] | Inhibition (Cytochrome P450 1A2 [5]) | Inhibition (Cytochrome P450 1A2 [8]) | Selectivity [9] | Selectivity [10] | inhibition at 1 µM (Cytochrome P450 1A2 [5]) | IC50 (Cytochrome P450 2C19)
17 | COc1cc2c(cc1C(F)(F)F)N(C(=O)Nc1cccc(-c3cccnc3)c1Cl)CC2 | 10 nM |  | 25 | 5.01 nM | 0.5 |  | 251 nM |  |  |  |  |  |  | 
18 | CSc1cc2c(cc1C(F)(F)F)N(C(=O)Nc1cccc(-c3cccnc3)c1)CC2 | 1.58 nM |  | 50 |  | 5 |  | 79.4 nM | 7.94 nM |  |  |  |  |  | 
19 | COc1cc2c(cc1C(F)(F)F)N(C(=O)Nc1cccc(-c3ccccn3)c1)CC2 | 20 nM |  | 25 |  |  |  | 501 nM |  |  |  |  |  | 3% | 
20 | COc1cc2c(cc1C(F)(F)F)N(C(=O)Nc1ccc(-c3cccnc3)cc1)CC2 | 15.8 nM | > 10 mg/kg | 250 | 10 nM | 0.6 |  | 3980 nM |  |  |  |  |  |  | 
21 | COc1cc2c(cc1C(F)(F)F)N(C(=O)Nc1cccc(-c3cnccc3C)c1)CC2 | 0.631 nM | 5 mg/kg | 400 |  |  |  | 251 nM |  |  |  |  |  | 8% | 
22 | Cc1cc2c(cc1Cl)N(C(=O)Nc1ccc(Oc3cccnc3C)nc1)CC2 [SB-242084] |  |  |  |  |  |  |  |  |  |  | 160 | 100 |  | > 100000 nM
23 | COc1ccc(NC(=O)N2CCc3cc(OC)c(C(F)(F)F)cc32)cc1-c1cccnc1 | 0.501 nM | 1.2 mg/kg | 400 | 15.8 nM | 30 |  | 200 nM |  | 3% |  |  |  |  | 
24 | COc1cc2c(cc1C(F)(F)F)N(C(=O)Nc1cncc(-c3ccc(F)cc3)c1)CC2 | 6.31 nM | 10 mg/kg | 40 |  |  |  | 251 nM | 63.1 nM |  |  |  |  |  | 
25 | COc1cc2c(cc1C(F)(F)F)N(C(=O)Nc1cc(F)c(C)c(-c3cccnc3)c1)CC2 | 0.631 nM | > 5 mg/kg | 1600 | 7.94 nM | 13 |  | 1580 nM |  |  |  |  |  |  | 
26 | COc1cc2c(cc1C(F)(F)F)N(C(=O)Nc1ccc(Oc3cccnc3)nc1)CC2 | 1.26 nM | 0.7 mg/kg | 80 | 20 nM | 16 |  | 100 nM |  |  |  |  |  |  | 
27 | CSc1cc2c(cc1C(F)(F)F)N(C(=O)Nc1cccc(-c3ccncc3)c1)CC2 | 3.16 nM |  | 50 |  | 8 |  | 158 nM | 25.1 nM |  |  |  |  |  | 
28 | COc1cc2c(cc1C(F)(F)F)N(C(=O)Nc1ccc(Cl)c(-c3cnccc3C)c1)CC2 | 0.631 nM | 1.4 mg/kg | > 1500 |  |  | 11000 nM | > 1000 nM |  |  |  |  |  |  | 
29 | COc1cc2c(cc1C(F)(F)F)N(C(=O)Nc1ccc(-c3ccncc3)cc1)CC2 | 5.01 nM |  | > 2000 | 12.6 nM | 3 |  | > 10000 nM |  |  |  |  |  |  | 
30 | COc1cc2c(cc1C(F)(F)F)N(C(=O)Nc1cccc(-c3cccnc3)c1C)CC2 | 25.1 nM |  | 16 |  |  |  | 398 nM |  |  |  |  |  |  | 
31 | COc1cc2c(cc1C(F)(F)F)N(C(=O)Nc1cncc(-c3ccccc3)c1)CC2 | 5.01 nM | > 20 mg/kg | 320 |  | 5 | 2600 nM | 1580 nM | 25.1 nM |  |  |  |  |  | 
32 | COc1cc2c(cc1C(F)(F)F)N(C(=O)Nc1cccc(-c3cccnc3)c1)CC2 | 1 nM | 0.6 mg/kg | 200 | 7.94 nM | 8 | 4000 nM | 200 nM |  |  |  |  |  |  | 
